Sampled rows, rich in hits. Any-hit rate of the full collection: about 2.1%.
DNMT1 block = inhibitors of human DNMT1; AID 588458; 360,000 compounds, 0.83% hits; inhibition (reported as % activation of signal), % at 10 µM; DNMT1 molecular beacon, Hinp1I cleavage, fluorescence; P26358; in the data active means inhibition above about 50%
STEP inh = inhibitors of human striatal-enriched phosphatase STEP. P54829. recombinant STEP, OMFP fluorogenic substrate, fluorescence. inhibition, % at 20 µM. 360,000 compounds, 0.25% hits;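 active means inhibition at 20 µM, scaled per plate between control wells, above about 37%, limit read from the data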
Target sequence (P54829 whole entry, looked up): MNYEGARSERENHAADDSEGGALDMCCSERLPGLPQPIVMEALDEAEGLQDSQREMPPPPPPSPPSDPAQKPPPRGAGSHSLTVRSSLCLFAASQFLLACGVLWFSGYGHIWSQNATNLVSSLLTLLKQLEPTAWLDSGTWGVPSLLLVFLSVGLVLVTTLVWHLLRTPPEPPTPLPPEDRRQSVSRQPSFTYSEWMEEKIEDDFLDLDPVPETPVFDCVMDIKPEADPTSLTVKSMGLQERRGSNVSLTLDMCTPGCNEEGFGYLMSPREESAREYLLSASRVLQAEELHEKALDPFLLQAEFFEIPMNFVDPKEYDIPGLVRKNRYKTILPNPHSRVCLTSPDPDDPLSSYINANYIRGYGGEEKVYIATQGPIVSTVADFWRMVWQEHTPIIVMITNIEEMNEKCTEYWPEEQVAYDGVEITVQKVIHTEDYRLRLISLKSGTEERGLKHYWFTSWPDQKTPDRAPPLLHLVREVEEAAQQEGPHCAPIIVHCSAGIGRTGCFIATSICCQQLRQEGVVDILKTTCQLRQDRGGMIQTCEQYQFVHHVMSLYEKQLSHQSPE
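material = STEP tyrosine phosphatase | reagent = fluorogenic phosphatase substrate OMFP at 25 µM final | doses = single compound dose of 20 µM, 1% DMSO final | schedule = 20 min reaction, room temperature, in the dark | measured by = fluorescence, 480/540 nm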
SUMO1-SIM PPI = modulators of human SUMO1-mediated protein-protein interactions; inhibition, % at 20 µM; SUMO1 binding to a labelled peptide, TR-FRET, 1 h; 360,000 compounds, 0.33% hits; AID 602429; P63165; in the data active means inhibition above about 37%
Target sequence (P63165 whole entry, looked up): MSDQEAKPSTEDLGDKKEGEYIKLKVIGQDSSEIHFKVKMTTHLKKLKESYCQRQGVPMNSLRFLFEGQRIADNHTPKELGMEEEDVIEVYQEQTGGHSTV
LMPTP block = LMPTP (human) inhibition. P24666. recombinant LMPTP-A, OMFP fluorogenic substrate, fluorescence intensity. inhibition, % at 20 µM. 360,000 compounds, 0.22% hits. AID 651560;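 active means compounds that cut the enzyme signal by at least half of the control window in the single-dose screen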
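Material: LMPTP-A; amount: 0.625 nM enzyme; doses: single 20 µM dose; times: reaction 50 min, room temperature, dark; technique: fluorescence intensity of OMFP turnover product; benchmarks: no-enzyme and uninhibited controls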
Scp-1 inhibitor = inhibitors of human Scp-1 phosphatase; Q9GZU7; Recombinant Scp1, phosphopeptide, malachite green phosphate absorbance; inhibition, % at 20 µM; 340,000 compounds, 0.88% hits; AID 493091;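 active means inhibition above about 50% at 20 µM, limit read from the data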
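Test system: SCP-1 catalytic domain; Buffer or medium: Acidic Tris acetate buffer with magnesium and detergent; Also added: Phosphorylated 17-residue peptide substrate; Compound: single 20 µM dose, 1% DMSO; Schedule: enzyme reaction 45 min at room temperature, colour 5 min, stabilisation 30 min; Signal: Phosphate-binding colour reagent, absorbance read at 630 nm.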
GRK2 aptamer HTS = inhibitors of human GRK2 displacing RNA aptamer; bead flow cytometry, FAM-aptamer displacement from GRK2; inhibition of aptamer binding, % at 10 µM; 330,000 compounds, 0.59% hits; AID 488847;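 active means inhibition of aptamer binding above 40%, roughly 3 SD of noise, on plates passing a quality check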;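 further: median bead fluorescence of bound FAM aptamer so fluorescent compounds give negative values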
DNMT1 interf DR = shows spectral interference in the DNMT1 beacon assay. IC50, µM. molecular beacon fluorescence, spectral interference counter-screen. 200 tested, under 10 active. AID 602382. shares compounds with DNMT1 block; call rule not given here
DNMT1 confirm = confirmation of human DNMT1 inhibitors; shares compounds with DNMT1 block; DNMT1 molecular beacon HinP1I cleavage, fluorescence; AID 602385; 2,300 compounds, 8% hits; inhibition, % at 10 µM;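 active means average inhibition of at least 30% in the single-concentration confirmation test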
Beacon interf = counter-screen for DNMT1 inhibitors: spectral interference. activation (fluorescence interference), % at 10 µM. 2,300 compounds, 1% hits. DNMT1 molecular beacon spectral interference counterscreen, fluorescence 485/520. shares compounds with DNMT1 block;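 active means activation of at least 30% at 10 µM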;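 further: DNMT1 catalytic domain with a HinP1I cleavage step and a FAM/dabcyl DNA beacon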
Hits are given with their value; - = inactive; . = not tested or not shown.

SMILES	DNMT1 block	STEP inh	SUMO1-SIM PPI	LMPTP block	Scp-1 inhibitor	GRK2 aptamer HTS	DNMT1 confirm	Beacon interf	others
COc1ccccc1C(C)NC(=O)c1ccc(S(=O)(=O)NCc2ccco2)cc1 (stereo not drawn)	-	-	-	-	-	-	.	.
Cc1[nH]n(-c2ccccc2)c(=O)c1/C=N/NC(=O)c1cccc([N+](=O)[O-])c1	-	-	-	-	-	-	.	.
Cc1cccc(C(O)c2cnc(C)n2Cc2ccccc2)c1 (stereo not drawn)	-	-	-	-	.	.	.	.
Cc1ccc(C)c(N(Cc2cc3ccc(C)cc3[nH]c2=O)C(=O)c2ccco2)c1	141.9	-	-	-	-	-	-	-
Cc1ccc(OCC(=O)NNC(=O)CSc2ncnc3sc(C)c(C)c23)cc1	54	-	-	-	-	-	-	-
CN(C)c1ccc2cc(S(=O)(=O)O)cc(O)c2c1	63.0	-	-	-	67.3	.	-	-
O=C(c1cccc(NS(=O)(=O)c2ccccc2)c1)N1CCCCC1	-	-	-	-	-	-	.	.
COc1ccc(-c2nn(-c3ccccc3)cc2/C=C2/SC(=S)N(CCC(=O)O)C2=O)cc1	75	-	-	-	85	-	89	-	DNMT1 interf DR=-
O=C(Nc1cccc(Cl)c1)c1cc2c(=O)n3ccccc3nc2s1	62.3	-	-	-	-	-	-	-
O=[N+]([O-])c1ccc(Cl)cc1Sc1nc2ccccc2o1	-	-	-	-	-	-	.	.
O=C(CN(Cc1ccccc1Cl)C(=O)c1csnn1)NC1CCCC1	-	-	-	-	-	-	.	.
C/C=C\C=C/C(=O)Nc1cccc(C2=NOC3(C2)C[C@H](C(N)=O)N(C(=O)c2ccc(OC)cc2)C3)c1 (stereo partly drawn)	-	-	-	-	-	-	.	.
Cc1cc(Br)cn2c(Cc3ccsc3)c(-c3ccco3)nc12	52	-	-	-	.	.	-	-
CCCN(CC(=O)Nc1ccc(F)c(F)c1F)C(=O)C1=COCCO1	-	-	-	-	-	-	.	.
Cc1csc2ncc(C(=O)Nc3cccc(C(F)(F)F)c3)c(=O)n12	68.0	-	-	-	-	-	-	-
CCS(=O)(=O)c1ccc(C=NNc2nc3ccccc3o2)cc1	-	-	-	-	-	.	.	.
O=C(N/C=N/O)C(c1ccccc1)c1ncc(C(F)(F)F)cc1Cl (stereo not drawn)	-	-	-	-	-	-	.	.
COc1ccc(NC(=O)C2Cc3c(-c4ccco4)ccnc3O2)cc1OC (stereo not drawn)	90	-	-	-	.	.	-	-
O=C(O)c1ccccc1C1=Nc2ccc(O)cc2Oc2cc(O)ccc21	55	-	-	-	-	-	39	45
Cc1nnc(SCC(=O)NC2CC2)s1	-	-	-	-	-	-	.	.
Cn1nc(Cc2n[nH]c(=S)n2C)c2ccccc2c1=O	-	-	-	-	-	-	.	.
Cc1cccc(NC(=O)CSc2nnc(-c3ccco3)c(-c3ccco3)n2)c1C	106	-	-	-	63	-	-	-
CC1CCN(CCCN2C(=O)C3C(C(=O)Nc4ccc(Cl)cc4)C4C=CC3(O4)C2C(=O)NC2CCCCC2)CC1 (stereo not drawn)	-	-	-	-	-	-	.	.
C=CCC[C@@H](Cc1ccc(F)cc1)C(=O)OC[C@@H](Cc1c[nH]c2ccccc12)NC(=O)[C@@H](CC=C)CC(=O)N(CCO)Cc1ccccc1	60	-	-	-	-	-	-	-
COC(=O)c1sccc1NC(=O)c1cc(-c2cccc(C)c2)nc2ccccc12	50	-	-	-	-	-	-	-
SMILES	DNMT1 block	STEP inh	SUMO1-SIM PPI	LMPTP block	Scp-1 inhibitor	GRK2 aptamer HTS	DNMT1 confirm	Beacon interf	others
O=C(O)CCCCCN1C(=O)/C(=C\c2cn(-c3ccccc3)nc2-c2cccs2)SC1=S	85	-	114	-	66	-	44	-	DNMT1 interf DR=60
CCN(Cc1cc(OC)c(OC)c(OC)c1)C(=S)Nc1cccc(SC)c1	-	-	-	-	-	.	.	.
O=C(COC(=O)c1ccccc1Cl)NCc1ccco1	85	-	-	-	-	-	-	-
COc1cc(C(=O)c2nccc3cc(OC)c(OC)cc23)c([N+](=O)[O-])cc1OC	58	-	-	-	-	-	-	-
CN(C)S(=O)(=O)c1cccc(C(=O)NCc2cccs2)c1	-	-	-	-	-	-	.	.
CCOC(=O)[C@]12CCCC=C1N(Cc1ccc3c(c1)OCO3)C(=O)[C@H](CC(=O)NCCCN1CCCC1=O)C2	.	.	-	-	.	.	.	.
NCC(=O)NCC(=O)NC[C@H]1O[C@@H](n2cnc3c(N)ncnc32)[C@H](O)[C@@H]1O	-	-	-	-	-	-	.	.
COc1ccc(C)cc1NC(=O)NC1CC(=O)N(c2ccc3c(c2)OCCO3)C1 (stereo not drawn)	-	-	-	-	.	.	.	.
COc1ccccc1C(=O)Nc1sc2c(c1C(=O)NCc1ccco1)CCCC2	51.0	-	-	-	-	-	-	-
COc1ccc(N(CC(=O)NCCSCc2ccco2)S(=O)(=O)c2ccccc2)cc1	76	-	-	-	-	-	-	-
COc1ccc(NC2CCCN(C(=O)c3ccc4[nH]c(C)c(C)c4c3)C2)cc1OC (stereo not drawn)	-	-	-	-	-	-	.	.
CC1(C)CC(NC(=O)CCc2nnc(CCCCc3ccccc3)o2)CCO1 (stereo not drawn)	-	-	-	-	-	-	.	.
CC(C)=CCC1=C(OCC(=O)O)C(=O)c2ccccc2C1=O	71	-	-	-	-	-	-	-
NS(=O)(=O)c1ccc(CCNCC(=O)NCc2ccccc2Cl)cc1	-	-	-	-	-	-	.	.
C=CCn1c(SCCN2CCOCC2)nc2c1c(=O)[nH]c(=O)n2C	-	-	-	-	-	-	.	.
CN(CC(=O)Nc1ccc(S(=O)(=O)N2CCOCC2)cc1)Cc1ccc(F)cc1	-	-	-	-	-	-	.	.
O=C(NCc1cc(C(F)(F)F)ccc1Cl)c1cccc2c1C(=O)c1ccc(N3CCOCC3)cc1S2(=O)=O	62	-	-	-	-	-	-	-
O=C(CN1C(=O)c2ccccc2C1=O)Nc1ccc(-c2nc3ccccc3o2)cc1	78	-	-	-	-	-	-	-
CSc1ccc(Cn2c(C)c(C(=O)NCc3cccc(Cl)c3)sc2=O)cc1	-	-	-	-	.	.	.	.
COc1ccc(NC(=O)c2cc(=O)[nH]c(=O)[nH]2)cc1S(=O)(=O)Nc1ccccc1Cl	-	-	-	-	-	-	.	.
CCOc1ccc(NC(=O)c2c(NC(=O)CNCCN3CCOCC3)sc3c2CCC3)cc1	-	-	-	-	-	-	.	.
O=C(O)c1cccc(-n2cccc2/C=C\[N+](=O)[O-])c1	62	-	-	-	-	-	-	-

Screening data deposited in PubChem by several laboratories.
